Measured values as given in ChEMBL document CHEMBL1157544, “New benzophenone-derived bisphosphonium salts as leishmanicidal leads targeting mitochondria through inhibition of respiratory complex II” (2010).
Calls of active or inactive are those of the source. The calls are words filed in the database; no cut-off is given here.

Tests used:
Leishmania pifanoi = assay: Antileishmanial activity against Leishmania pifanoi MHOM/VE/60/Ltrod after 96 hrs by MTT assay; format: functional
In short: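 Axenic amastigotes harvested at late exponential phase, washed twice in HBSS plus 10 mM D-glucose (pH 7.2) and set at 2 × 10^7 cells/mL. Drug exposure 4 h at 32 °C, then washed. Regrowth 96 h at 32 °C in growth medium without phenol red, followed by MTT (1 mg/mL) reduction for 2 h at 32 °C. LC50 taken from sigmoidal curves; triplicates ± SD.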

Leishmania donovani [1] = assay: Antileishmanial activity against Leishmania donovani MHOM/SC/00/1S-2D promastigotes after 48 hrs by MTT assay; format: functional
In short: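 Late-exponential promastigotes washed twice in HBSS plus 10 mM D-glucose (pH 7.2) and resuspended at 2 × 10^7 cells/mL. Drug exposure 4 h at 25 °C, then cells washed to remove unbound drug. Regrowth 48 h at 25 °C in growth medium without phenol red, followed by MTT (1 mg/mL) reduction for 2 h at 25 °C. LC50 taken from sigmoidal inhibition curves; mean of triplicates ± SD.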

Leishmania donovani [2] = assay: Antileishmanial activity against Leishmania donovani MHOM/SC/00/1S-2D promastigotes assessed as rhodamine 123 accumulation at LC50 by mitochondrial membrane potential assay; format: functional
In short: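 Promastigotes held overnight in growth medium with each compound at its LC50, then loaded with 0.3 μg/mL rhodamine 123. Dye uptake measured by flow cytometry (ex 488/em 525 nm) and expressed as percent of untreated cells. 1 mM KCN used as the fully depolarized control.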

Leishmania donovani [3] = assay: Antileishmanial activity against digitonized Leishmania donovani MHOM/SC/00/1S-2D promastigotes assessed as restoration of oxygen consumption at 16 uM in presence of TMPD-ascorbate; format: functional
In short: (§1)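 Clark electrode at 25 °C. Promastigotes at 10^8 cells/mL in respiration buffer with 5 mM succinate and 1 mg/mL fatty-acid-free BSA. Cells permeabilized with 60 μM digitonin, then 100 μM ADP added for state 3. After a steady rate, compound added, then 10 μM FCCP, 0.1 mM TMPD + 1.7 mM ascorbate, 6.7 mM α-glycerophosphate, 2 mM malonate or 1 μM antimycin A. Rates taken from trace slopes.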

Leishmania donovani [4] = assay: Antileishmanial activity against Leishmania donovani MHOM/SC/00/1S-2D promastigotes assessed as plasma membrane integrity at 25 uM; format: functional, organism-based
In short: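 SYTOX green uptake. Promastigotes (2 × 10^7/mL) in HBSS-Glc were preincubated with 1 μM dye before compound was added. Fluorescence read at ex 485/em 520 nm. Full permeation was defined by 0.1% Triton X-100.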

Leishmania donovani [5] = assay: Decrease in intracellular ATP level in Leishmania donovani MHOM/SC/00/1S-2D promastigotes assessed as luminescence at 0.6 to 8 uM; format: functional, organism-based
In short: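 3-Luc promastigotes expressing cytoplasmic firefly luciferase, 2 × 10^7/mL in HBSS-Glc, loaded with 25 μM DMNPE-luciferin (final). Compound added at the luminescence plateau, counted as time zero and 100%. Luminescence recorded 80 min, averaged every 4 s, and normalized to untreated parasites.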

Leishmania donovani [6] = assay: Antileishmanial activity against Leishmania donovani MHOM/SC/00/1S-2D promastigotes assessed as inhibition of proliferation at 5 um after 4 hrs; format: functional
In short: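 Promastigotes washed into HBSS-Glc pH 7.2 at 2 × 10^7 cells/mL and exposed to drug for 4 h at 25 °C. Cells then washed and left to grow 48 h at 25 °C in growth medium without phenol red. Growth read by MTT reduction (1 mg/mL, 2 h). Triplicate samples.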

Leishmania donovani [7] = assay: Induction of morphological changes in Leishmania donovani MHOM/SC/00/1S-2D promastigotes assessed as mitochondrial kinetoplast at 5 uM after 4 hrs; format: functional, organism-based
In short: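 Promastigotes treated 4 h under the standard conditions, washed in PBS and fixed in 5% glutaraldehyde. Post-fixed in 2.5% OsO4 for 1 h, dehydrated through graded ethanol and propylene oxide, embedded in Epon 812 and imaged by transmission electron microscopy.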

Leishmania donovani [8] = assay: Antileishmanial activity against digitonized Leishmania donovani MHOM/SC/00/1S-2D promastigotes assessed as inhibition of oxygen consumption at 16 uM; format: functional, organism-based; in short: as §1
Leishmania donovani [9] = assay: Antileishmanial activity against digitonized Leishmania donovani MHOM/SC/00/1S-2D promastigotes assessed as inhibition of oxygen consumption at 16 uM in presence of FCCP mitochondrial uncoupler; format: functional, organism-based; in short: as §1
Leishmania donovani [10] = assay: Antileishmanial activity against digitonized Leishmania donovani MHOM/SC/00/1S-2D promastigotes assessed as restoration of oxygen consumption at 16 uM in presence of alpha-glycerophosphate; format: functional, organism-based; in short: as §1
Leishmania donovani [11] = assay: Induction of apoptosis in Leishmania donovani MHOM/SC/00/1S-2D promastigotes assessed as apoptotic cells at 15 uM propidium iodide fluorescence cytofluorometry; format: functional
In short: (§2)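 Promastigotes incubated overnight with the compound, then stained with 50 μg/mL propidium iodide. The sub-G1 peak was measured by flow cytometry. 15 μM miltefosine under identical conditions served as the positive control.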

Leishmania donovani [12] = assay: Induction of apoptosis in Leishmania donovani MHOM/SC/00/1S-2D promastigotes assessed as apoptotic cells at 1 uM propidium iodide fluorescence cytofluorometry; format: functional; in short: as §2
Leishmania donovani [13] = assay: Induction of apoptosis in Leishmania donovani MHOM/SC/00/1S-2D promastigotes assessed as apoptotic cells at 2.5 uM propidium iodide fluorescence cytofluorometry; format: functional; in short: as §2

Compound | LC50 (Leishmania pifanoi) | LC50 (Leishmania donovani [1]) | Activity (Leishmania donovani [2]) | other results
O=C(c1ccc(C[P+](c2ccccc2)(C2CCCCC2)C2CCCCC2)cc1)c1ccc(C[P+](c2ccccc2)(C2CCCCC2)C2CCCCC2)cc1.[Br-].[Br-] | 1.45 µM | 2.1 µM | 83.12% | 
CCC[P+](CCC)(CCC)Cc1ccc(C(=O)c2ccc(C[P+](CCC)(CCC)CCC)cc2)cc1 | > 50 µM | > 50 µM |  | 
O=C(c1ccc(C[P+](c2ccccc2)(c2ccccc2)c2ccccn2)cc1)c1ccc(C[P+](c2ccccc2)(c2ccccc2)c2ccccn2)cc1.[Br-].[Br-] | 2.58 µM | 3.03 µM | 100% | 
C[P+](Cc1ccc(C(=O)c2ccc(C[P+](C)(c3ccccc3)c3ccccc3)cc2)cc1)(c1ccccc1)c1ccccc1.[Br-].[Br-] | 1.64 µM | 19.3 µM | 100% | 
CCCCCCCCCCCCCCCCOP(=O)([O-])OCC[N+](C)(C)C [MILTEFOSINE] | 26.3 µM | 12.5 µM | 75% | 
CCCCC[P+](CCCCC)(CCCCC)Cc1ccc(C(=O)c2ccc(C[P+](CCCCC)(CCCCC)CCCCC)cc2)cc1.[Br-].[Br-] | 0.97 µM | 1.09 µM | 48% | Activity (Leishmania donovani [3]): 50%; Activity (Leishmania donovani [4]): inactive; Activity (Leishmania donovani [5]): Active; inhibition (INH) (Leishmania donovani [6]): 80%; Activity (Leishmania donovani [7]): Active; Activity (Leishmania donovani [8]): Active; Activity (Leishmania donovani [9]): Active; Activity (Leishmania donovani [10]): Active; Activity (Leishmania donovani [11]): 24.9%; Activity (Leishmania donovani [12]): 22.1%; Activity (Leishmania donovani [13]): 34.5%
CC[P+](CC)(Cc1ccc(C(=O)c2ccc(C[P+](CC)(CC)c3ccccc3)cc2)cc1)c1ccccc1 | > 50 µM | > 50 µM |  | 
CC[P+](Cc1ccc(C(=O)c2ccc(C[P+](CC)(c3ccccc3)c3ccccc3)cc2)cc1)(c1ccccc1)c1ccccc1.[Br-].[Br-] | 14 µM | 6.9 µM | 100% | 
CC(C)C[P+](Cc1ccc(C(=O)c2ccc(C[P+](CC(C)C)(CC(C)C)CC(C)C)cc2)cc1)(CC(C)C)CC(C)C | > 50 µM | > 50 µM |  | 
Cc1ccc([P+](Cc2ccc(C(=O)c3ccc(C[P+](c4ccccc4)(c4ccccc4)c4ccc(C)cc4)cc3)cc2)(c2ccccc2)c2ccccc2)cc1.[Br-].[Br-] | 1.38 µM | 1.2 µM | 53.25% | 
CC(C)[P+](Cc1ccc(C(=O)c2ccc(C[P+](C(C)C)(C(C)C)C(C)C)cc2)cc1)(C(C)C)C(C)C | > 50 µM | > 50 µM |  | 
C[P+](C)(Cc1ccc(C(=O)c2ccc(C[P+](C)(C)c3ccccc3)cc2)cc1)c1ccccc1 | > 50 µM | > 50 µM |  | 
C[P+](C)(C)Cc1ccc(C(=O)c2ccc(C[P+](C)(C)C)cc2)cc1 | > 50 µM | > 50 µM |  | 
O=C(c1ccc(C[P+](c2ccccc2)(c2ccccc2)c2ccccc2)cc1)c1ccc(C[P+](c2ccccc2)(c2ccccc2)c2ccccc2)cc1.[Br-].[Br-] | 1.53 µM | 2.73 µM | 67.25% | 
CC[P+](CC)(CC)Cc1ccc(C(=O)c2ccc(C[P+](CC)(CC)CC)cc2)cc1 | > 50 µM | > 50 µM |  | 
CCCCCCCC[P+](CCCCCCCC)(CCCCCCCC)Cc1ccc(C(=O)c2ccc(C[P+](CCCCCCCC)(CCCCCCCC)CCCCCCCC)cc2)cc1.[Br-].[Br-] | 1.37 µM | 5.66 µM | 10.8% | 
O=C(c1ccc(C[P+](c2ccco2)(c2ccco2)c2ccco2)cc1)c1ccc(C[P+](c2ccco2)(c2ccco2)c2ccco2)cc1 | > 50 µM | 18.1 µM |  | 
CCCC[P+](CCCC)(CCCC)Cc1ccc(C(=O)c2ccc(C[P+](CCCC)(CCCC)CCCC)cc2)cc1 | > 50 µM | > 50 µM |  | 
Cc1ccccc1[P+](Cc1ccc(C(=O)c2ccc(C[P+](c3ccccc3)(c3ccccc3)c3ccccc3C)cc2)cc1)(c1ccccc1)c1ccccc1.[Br-].[Br-] | 1.51 µM | 1.9 µM | 55.75% | 
O=C(c1ccc(C[P+](C2CCCCC2)(C2CCCCC2)C2CCCCC2)cc1)c1ccc(C[P+](C2CCCCC2)(C2CCCCC2)C2CCCCC2)cc1.[Br-].[Br-] | 1.67 µM | 3.3 µM | 42% | 
